# Most compounds without a hit are left out; they make up all but 1.9% or so of the library.
# SK-BR-3 tox 24h – SK-BR-3 proliferation inhibitors. SK-BR-3 viability, CellTiter-Glo ATP luminescence, 24 h; stronger effect = lower value. viability, % at 10 µM. 41,000 tested, 0.47% active. AID 847;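 active = viability at or below the median of all test compounds minus 3 SD, in both replicates if run twice, cut at about 45% in these data; inconclusive = duplicate replicates that disagree with each other; inactive = viability above that cutoff in every replicate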;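 note: 100% = median untreated cell wells and 0% = median positive control drug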
# S1P1 ag-PAM – activates or potentiates agonism at human S1P1 receptor. 56,000 tested, 0.57% active. S1P1 CRE-bla cells, forskolin, beta-lactamase FRET, potentiator mode; S1P1 agonist co-added at EC20, 2 nM; 100% = saturating reference agonist, 0% = basal. activation, % at 9.5 µM. P21453;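 active = activation above a cutoff set at the mean activation of all tested compounds plus 3 SD, cut at about 54% in these data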;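 note: forskolin at 4 µM as EC80 and the EC20 agonist is SEW2871; 100% = SEW2871 at its EC100 plus forskolin at EC80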
# Target sequence (P21453 whole entry, looked up): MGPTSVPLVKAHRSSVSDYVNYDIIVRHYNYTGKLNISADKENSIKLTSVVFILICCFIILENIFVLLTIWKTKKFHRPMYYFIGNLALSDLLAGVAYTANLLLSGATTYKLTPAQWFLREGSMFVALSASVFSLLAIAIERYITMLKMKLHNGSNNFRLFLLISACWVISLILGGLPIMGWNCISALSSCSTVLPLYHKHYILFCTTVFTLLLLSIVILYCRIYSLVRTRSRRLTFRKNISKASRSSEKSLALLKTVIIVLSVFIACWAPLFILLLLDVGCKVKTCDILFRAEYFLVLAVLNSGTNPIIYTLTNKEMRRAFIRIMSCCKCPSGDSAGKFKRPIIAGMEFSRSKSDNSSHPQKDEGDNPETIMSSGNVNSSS
# Jurkat tox 60K – cytotoxicity toward Jurkat cells; Jurkat E6.1 viability, ATP luminescence, 48 h; inhibition, % at 4 µM; 56,000 tested, 1.2% active;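 active = inhibition above the mean inhibition of all tested compounds plus 3 SD, cut at about 28% in these data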
# HEK293 NFkB inh – lowers PMA/ionomycin-induced NF-kB signal in HEK293 cells | AID 465 | 62,000 tested, 0.21% active | inhibition, % at 3 µM | HEK-293 NF-kB luciferase reporter, luminescence;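 active = inhibition above the mean of all tested compounds plus 3 SD, cut at about 40% in these data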;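 note: 0% = stimulated DMSO wells and 100% = 10 µM reference inhibitor 5653914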
#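 Timing: 1 h pretreatment, 16 h stimulation, 37 °C; system: HEK-293 cells with stable firefly luciferase reporter driven by four HIV NF-kB elements; doses: 3 µM once, 0.30% DMSO; measured by: luciferase luminescence; control set: DMSO and 10 µM reference inhibitor; repeats: single test; reagent: PMA plus ionomycin mix as NF-kB-activating stimulus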
# * = called active by the depositor; ? = inconclusive; · = no result given.
SMILES,SK-BR-3 tox 24h,S1P1 ag-PAM,Jurkat tox 60K,HEK293 NFkB inh
O=C(Cn1cc2c(n1)CCCC2)Nc1cc(-c2cccc(Cl)c2)no1,·,-36.4,2.0,8.3
O=S(=O)(CCSc1ccccn1)c1nc2ccccc2s1,125.1,88.1*,49.8*,24.2
OCCN1CCN(C(c2cccs2)c2ccc3cccnc3c2O)CC1 (stereo not drawn),90.9,18.7,53.3*,7.8
Cc1nn(C)c(C)c1S(=O)(=O)N(CC(=O)Nc1ccc2c(c1)OCO2)c1ccc(C(C)C)cc1,·,-1.6,0.6,11.4
CCOc1cc(C(=O)Nc2cnccn2)cc(OCC)c1OCC,93.2,-34.9,51.3*,0.1
CCOc1ccc(N(CC(=O)Nc2ccc(C)c(C)c2)S(=O)(=O)c2c(C)noc2C)cc1,·,27.9,15.7,19.8
CCCCOC(=O)C1Cc2ccccc2C(=O)O1 (stereo not drawn),86.2,·,-4.3,-10.0
C=CCn1c(=O)/c(=C/c2cc(OC)c(OC)c(OC)c2)s/c1=C(/C#N)c1nc2ccccc2n1C,39.7*,·,·,8.4
CCN(CC)S(=O)(=O)c1cc(C(=O)Nc2ccncc2)ccc1Cl,·,87.7,47.8*,17.2
CC(C)(C)c1cc(C(c2cccnc2)N2CCN(CCO)CC2)cc(C(C)(C)C)c1O (stereo not drawn),·,29.2,-2.4,3.3
Cc1oc(-c2ccccc2Cl)nc1CSCC(=O)N1CCCC1,·,14.1,38.6*,86.6*
CC(=O)Nc1ccc(S(=O)(=O)n2cnc3cc(C)c(C)cc32)cc1,66.1,12.4,28.5*,-5.2
CCn1c(C)nc2cc(-c3nc4n(n3)Cc3ccccc3-4)ccc21,·,-43.5,61.9*,93.1*
CC(=O)N1C=CN(C(C)=O)C(c2cn(C)c3ccccc23)C1c1cn(C)c2ccccc12 (stereo not drawn),·,68.6*,3.8,19.5
COc1ccc(NS(=O)(=O)c2cc(C(=O)O)ccc2C)cc1,·,12.7,-0.4,4.8
CCc1c(C)nc2ncnn2c1NCCc1ccc(OC)cc1,·,54.9*,93.1*,35.6
COc1cc2[nH]c(=O)n(CCCCCC(=O)N3CCN(c4ccccc4)CC3)c(=O)c2cc1OC,85.2,·,·,16.7
Cc1ccc(Nc2nc(N)nc(CN3CCN(C(=O)c4ccco4)CC3)n2)cc1Cl,100.2,-12.6,7.3,13.4
Cc1cc(C(=O)CSc2nnc(-c3cccc(F)c3)n2N)c(C)n1Cc1ccc2c(c1)OCO2,·,43.5,36.8*,16.2
c1ccc(CCNc2c3c(nc4ncnn24)CCC3)cc1,81.1,18.5,7.3,11.9
CCCCCCOC(=O)C(C#N)c1nc2ccccc2nc1N1CCN(C)CC1 (stereo not drawn),4.9*,2.3,-0.5,24.1
Cc1nn(-c2ccccc2)c(C)c1C(=O)OCC(=O)c1c(N)n(CC(C)C)c(=O)n(C)c1=O,·,44.1,37.6*,17.4
Cc1ccc2c(=O)c(CN(C)C3CCN(C)CC3)c(C)[nH]c2c1C,74.0,-2.5,·,·
Cc1c(NC(=O)C(C)Sc2nc3ccccc3c(=O)n2CCO)c(=O)n(-c2ccccc2)n1C (stereo not drawn),·,-6.7,2.1,13.4
Fc1ccc(-c2nc3n(n2)Cc2ccccc2-3)cc1,71.4,12.3,12.8,-47.2
SMILES,SK-BR-3 tox 24h,S1P1 ag-PAM,Jurkat tox 60K,HEK293 NFkB inh
Cc1ccc(CCP(=O)(O)CN2CCCCC2)cn1,·,-26.4,-2.5,6.6
Cc1ccc(-c2nc3cc(NC(=O)C(C)C)ccc3o2)cc1,64.3,13.7,7.2,-77.8
Cc1cc(C(=O)Nc2nc3c(s2)CCCC3)no1,·,-9.2,-3.5,-27.2
c1ccc2c(c1)oc1c(N3CCN(Cc4ccc5c(c4)OCO5)CC3)ncnc12,72.7,92.2*,9.6,0.8
CCNc1nc(N)nc(Oc2ccc(OCCOc3ccc(Cl)cc3Cl)nn2)n1,105.8,-32.1,2.8,21.9
COc1ccc(NS(=O)(=O)c2cc(C)ccc2C)cc1,·,10.3,73.5*,22.8
O=C(CN1C(=O)C2CC=CCC2C1=O)NC1=NCCS1 (stereo not drawn),·,20.6,0.5,-3.6
Cc1csc(NC(=O)C(Cc2ccccc2)n2cccc2)n1 (stereo not drawn),·,81.2*,1.0,3.6
O=C(CN1C(=O)C2C3C=CC(C3)C2C1=O)NCCN1CCCc2ccccc21 (stereo not drawn),101.7,-6.1,0.6,22.6
Cn1nnnc1SCC(=O)Nc1c(Cl)cccc1Cl,·,0.0,-0.5,15.1
CCN(CC)S(=O)(=O)c1ccc(NC(=O)Cn2c(=O)sc3ccccc32)cc1,94.0,2.8,-2.0,13.1
COC(=O)c1c(C)[nH]c(C(=O)C(C)Sc2nnc(-c3cc(OC)c(OC)c(OC)c3)o2)c1C (stereo not drawn),·,-5.5,-7.4,17.8
Cc1ccc(C(C)C)c(OCCNc2nc3c(c(=O)n(C)c(=O)n3C)n2C)c1,93.2,-7.9,·,·
Nc1nonc1C(=O)NCCNCc1cc(Br)ccc1OCc1ccc(F)cc1,75.4,92.9*,26.0,8.9
Cc1oc(-c2ccccc2)nc1Cn1cccc1C1=NC(c2ccccc2)CO1 (stereo not drawn),92.3,103.5*,5.6,-1.4
Cc1cc2ccccc2c(=O)n1CC(=O)N1CCN(c2cccc(Cl)c2)CC1,28.8*,11.4,0.7,18.1
CC(=O)N1c2ccccc2C(=O)C1N1CCCCC1 (stereo not drawn),103.8,·,·,12.5
CCCC(=O)Nc1nc2ccc(S(=O)(=O)N3CCCCC3)cc2s1,·,-1.7,78.7*,26.8
Cc1cc(C(=O)N2CCN(c3cccc(Cl)c3)CC2)c(C)o1,·,8.3,74.8*,11.2
Cc1ccc(-c2nnc(SCC(=O)Nc3ccc4c(c3)OCCO4)n2N)cc1,·,-5.7,6.8,18.6
Cc1ccccc1NS(=O)(=O)c1ccc2[nH]cc(C(=O)N(C)Cc3ccco3)c(=O)c2c1,·,-16.8,2.4,-0.8
CC(=O)n1cc(C2C(=O)CCCC2=O)c2ccccc21,119.0,-9.0,5.6,3.4
Cc1ccc(C(=O)N2CCN(c3cccc(Cl)c3)CC2)cc1C,·,24.1,37.8*,12.2
O=C(NC1=NCCS1)c1cccc(S(=O)(=O)N2CCCCC2)c1,85.3,·,·,-0.8
CCOC(=O)C1CCN(CC(=O)Nc2c(C(=O)OC)[nH]c3ccc(Cl)cc23)CC1,95.1,16.4,44.1*,16.1
SMILES,SK-BR-3 tox 24h,S1P1 ag-PAM,Jurkat tox 60K,HEK293 NFkB inh
CN(C)/C=C1\C(=O)c2ccc(N(C)C)nc2CC1c1ccccc1 (stereo not drawn),104.4,-303.5,-0.5,11.6
Cc1cc(C)cc(NS(=O)(=O)c2ccc3[nH]cc(C(=O)NCc4ccco4)c(=O)c3c2)c1,48.0,23.9,47.8*,18.2
COc1nc2c(C)cccc2cc1-c1noc(-c2ccncc2)n1,103.9,13.1,3.9,0.5
CC(Oc1ccc(Cl)cc1)C(=O)Nc1nccs1 (stereo not drawn),85.9,·,·,17.8
Cc1cc(C)n(-c2nnc3n2N=C(c2ccccc2)CS3)n1,98.7,·,8.0,-11.1
O=C1NC(c2ccncc2)Nc2ccccc21 (stereo not drawn),70.6,9.8,7.2,16.9
Cc1ccc(S(=O)(=O)Nc2cccc3ncccc23)s1,·,53.0,30.7*,14.7
Cc1c(C(=O)N2CCCCC2)oc2ccc(S(=O)(=O)N3CC(C)CC(C)C3)cc12 (stereo not drawn),83.5,54.6,32.2*,29.6
Fc1ccc(COc2ccc(/C=N/n3cnnc3)cc2)cc1,·,64.5*,7.3,22.3
CCS(=O)(=O)CCSc1nc2ccccc2o1,100.2,·,-9.3,7.5

# Source: PubChem BioAssay
